# Jurkat viability = cytotoxicity toward Jurkat T cells, primary screen, cytotoxicity control, cell-based, Jurkat E6.1, 60K MLSMR library. 56,000 compounds, 1.2% hits. inhibition, % at 4 µM. Jurkat E6.1 viability, ATP luminescence, 48 h. AID 463, 2006;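 active means inhibition above the mean inhibition of all tested compounds plus 3 SD, cut at about 28% in these data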
# H69AR growth 86K = proliferation blockers of H69AR lung cancer cells, primary screen, cell-based, human, 86K library; AID 598, 2007; H69AR lung tumor viability, ATP luminescence, 72 h; active compounds read low; 85,000 compounds, 6% hits; viability, % at 10 µM;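 active means viability at or below 40%; inactive means viability above 40%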;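 further: multidrug resistant small cell line overexpressing MRP-1 efflux transporter; 100% = mean luminescence of untreated control wells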
# Fibroblast inh = antiproliferative effect on LL 47 fibroblasts – human, LL 47 cells, CellTiter-Glo luminescence, primary screen | LL 47 human lung fibroblast viability, ATP luminescence; active compounds read low | viability, % at 10 µM | 85,000 compounds, 1.1% hits | AID 719, 2007;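 active means viability at or below 50% in the single dose screen; inactive means viability above 50%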;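 further: compound exposure lasted 72 h before the ATP readout; 100% = median luminescence of untreated cell-only wells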
#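 Test system: LL 47 human lung fibroblasts / Quantity: 1,150 cells in each well / Medium: IMEM growth medium with 15% fetal bovine serum / Incubation: 72 h compound exposure at 37 °C after overnight plating / Detection: CellTiter-Glo luminescence measuring cellular ATP / Read-out: % viability versus median cells-only luminescence / Benchmarks: cell-only wells, no compound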
# HUVEC inhibit = inhibitors of HUVEC proliferation, primary screen, cell-based, 384-well. CellTiter-Glo luminescence, 72 h; active compounds read low. viability, % at 10 µM (by protocol). 86,000 compounds, 1.1% hits;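 active means viability at or below 30%; inactive means viability above 30%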;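 further: 100% = median luminescence of DMSO-only cell control wells on each plate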
# Numbers without * were called inactive; · = no result given. Shown are actives, neighbours in structure and some others; about 6.4% of the full set was active somewhere.
SMILES,Jurkat viability,H69AR growth 86K,Fibroblast inh,HUVEC inhibit
COn1c(SCc2cccc(Cl)c2)nc2ccccc2c1=O,·,105,94,107
CCOC(=O)c1ccc(N=c2sc(C(=O)OC)cc(=O)n2CCCN2CCOCC2)cc1,7,21*,67,58
Cc1ccc(C(=O)CSc2nnc(-c3cccs3)n2C)o1,3,98,95,100
COc1ccc(-c2oc(NC(=O)CSc3ncn[nH]3)c(C#N)c2-c2ccc(OC)cc2)cc1,·,29*,90,70
Cc1nnc(Sc2nc(Sc3nnc(C)s3)nc(N3CCN(C)CC3)n2)s1,101*,0.6*,6.1*,69
Cc1ccc2nc(/C(C#N)=C\c3ccc(N4CCCCC4)c([N+](=O)[O-])c3)[nH]c2c1,·,18*,98,106
Cc1n[nH]c(C)c1S(=O)(=O)N(CC(=O)NC1CCCC1)c1ccc(C(C)C)cc1,4,61,85,94
CO/N=C(/CS(=O)(=O)c1ccc(C)cc1)c1ccc(OC)cc1,·,36*,99,94
Cc1ccc(Cn2nnc3c(=O)n(CC(=O)NCc4ccc5c(c4)OCO5)cnc32)cc1,-4,39*,96,67
Cn1c(=O)n(-c2cccc(Cl)c2)c(=O)c2c3c(sc21)COC(C)(C)C3,·,86,94,94
O=S(=O)(c1ccc(Cl)cc1)N1CCC(n2cnc3cc(C(F)(F)F)ccc32)CC1,·,35*,103,94
Cc1ccc(Cl)cc1N1CCN(C(=O)COc2ccc(S(=O)(=O)NC(C)C)cc2)CC1,54*,52,90,64
COc1ccc(-c2nnn(CC(=O)N(Cc3ccc(F)cc3)C(C(=O)NC3CCCC3)c3ccc(F)cc3)n2)cc1 (configuration not stated),·,27*,12*,64
N#CC1=C(N)Oc2n[nH]c(-c3cccs3)c2C1C1C=CCCC1 (configuration not stated),·,88,106,87
O=C(CCn1c(=O)oc2ccccc21)Nc1ccc2c(c1)OCCO2,-3,92,116,94
c1cncc(CNc2ccc3c(c2)OCO3)c1,·,80,94,94
CCC(Cc1ccccc1)NC(=O)C1CCN(S(=O)(=O)c2c(C)noc2C)CC1 (configuration not stated),·,95,100,97
O=c1c2ccccc2nc(-c2cccc(Cl)c2)n1O,14,23*,101,100
CCSc1nnc(NC(=O)c2ccccn2)s1,76*,18*,·,45
Cc1ccccc1/C=C1\CCCc2ccccc2C1=O,·,84,86,92
c1ccc(Cn2nnnc2C(c2cccs2)N2CCCCCC2)cc1 (configuration not stated),0,22*,82,89
CC(C)(C)OC(=O)N1CCC(c2cc(=O)n3[nH]c(-c4ccc(Cl)cc4)cc3n2)CC1,·,11*,76,73
COc1ccc(Cl)cc1NC(=O)c1ccoc1C,-6,93,93,90
Cc1ccc(S(=O)(=O)Nc2nonc2C)cc1,-2,104,105,107
CC12CCC(C(=O)Nc3cc(Cl)ccc3Cl)(C/C1=N\O)C2(C)C (configuration not stated),·,89,94,99
SMILES,Jurkat viability,H69AR growth 86K,Fibroblast inh,HUVEC inhibit
O=c1c2ccc(-c3nnc4n3-c3ccccc3SC4)cc2nc2n1CCCCC2,3,·,·,·
CCc1ccccc1NC(=O)c1nnn(CC(=O)Nc2cccc(C)c2)c1N,1,92,93,94
Cc1ccc(C)n1NC(=O)c1ccccc1O,·,29*,45*,88
Cc1cc(Nc2ccc(Cl)cc2)n(-c2ccccc2)n1,·,95,54,83
CCOc1ccc(NC(=O)Cn2nnc(-c3ccccc3NC(=O)CC)n2)cc1,0,80,89,94
c1ccc(-c2cc3c(ccc4nonc43)nn2)cc1,-13,101,·,94
COc1ccc(OC)c(NC(=O)NC2(C(F)(F)F)Oc3ccccc3O2)c1,·,13*,95,69
CC1(C)C(=O)OC(c2ccccc2)C2(CCCC2)C1=O (configuration not stated),·,99,98,102
COc1cccc(Nc2nc(N)nc(-c3oc4ccccc4c3C)n2)c1,·,17*,65,38
CCc1ccc(NC(=O)CN(c2ccc3c(c2)OCO3)S(=O)(=O)c2c(C)noc2C)cc1,-2,98,94,104
COC(=O)c1ccccc1NC(=O)c1cc(-c2cccs2)on1,-7,11*,90,25*
COc1ccc(CN(C(=O)CSc2nnc(-c3ccccc3C)o2)c2ccc(F)cc2)cc1,·,0.4*,102,128
O=C(c1ccccc1)c1nc[nH]c1C(=O)Nc1ccccc1,-2,24*,71,86
CC(=O)OC1c2ccccc2C(=O)N1Cc1ccccc1 (configuration not stated),·,99,106,89
Nc1c(C(=O)NCCN2CCOCC2)c2nc3ccccc3nc2n1CCc1ccccc1,-10,47,87,58
CCOC(=O)c1ccc2nc3c(cc2c1)CCS3,·,102,105,87
COc1ccc(S(=O)(=O)N2CCCN(CC(=O)Nc3ccc(OC)c(Cl)c3)CC2)cc1,2,2.1*,103,98
O=C(NC1CCS(=O)(=O)C1)Oc1ccc(Cl)cc1 (configuration not stated),·,88,90,81
COc1ccc(CCNC(=O)c2cc(-c3cc(C)c(C)cc3O)n[nH]2)cc1OC,12,29*,101,94
CCOc1cc(-c2c(C#N)c(N)nc3c2CCCC3)ccc1O,2,70,104,102
Cc1cc(NC(=O)COC(=O)c2ccc(S(=O)(=O)N3CCCc4ccccc43)cc2)no1,64*,23*,75,68
O=S(=O)(Nc1cccc2ncccc12)c1cccs1,76*,·,·,·
COc1cc(C(=O)Nc2sc3c(c2C(=O)NCc2ccco2)CCCC3)cc(OC)c1OC,·,60,87,68
COc1ccccc1-c1cc(C(F)(F)F)nc(S(=O)(=O)CCCC(=O)NC(C)C)n1,0,·,·,·
CCOC(=O)c1ccc(NC(=O)CCc2nc(-c3ccc(Cl)cc3)no2)cc1,6,24*,92,57
CCCCn1c(SCC(=O)N2c3ccccc3CCc3ccccc32)nc2c1c(=O)n(C)c(=O)n2C,·,99,90,84
CC(C)[C@H](NC(=O)NCCc1ccc(F)cc1)C(=O)O,6,92,96,103
CC1(C)Cc2c(sc3nc(SCC#N)n(C4CCCCC4)c(=O)c23)CO1,·,96,82,92
CN1CCN(S(=O)(=O)c2ccc(Br)c3nsnc23)CC1,·,2.9*,89,101

# Assay outcomes as filed in PubChem BioAssay.
